This is an account of results in PMC4641816 (Journal of biomolecular screening, 2014).

The subject of data set [1] is PfM18AAP. The settings on record: cited from earlier work.
Data set [2] deals with recombinant CTSL1 (Fasciola hepatica, UniProt Q7JNQ9). Briefly: Cathepsin L1. The format is biochemical.
Data set [3] deals with PfM18AAP extracts (soluble freeze-thaw extracts of parasites) (Plasmodium falciparum, UniProt Q8I2J3). The data set is described as follows: Malaria cell lysate assay. The format is biochemical. The settings on record: at ≤5μM. A digest of the protocol:
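Human erythrocytes infected in vitro were washed in PBS and parasites released with saponin. Three freeze-thaw cycles followed and supernatant extracts were kept. Extracts were incubated with test compound plus CoCl2 and aminoacyl-NHMec substrate (given as both H-Glu- and H-Asp-NHMec). Decreased fluorescence from substrate cleavage was taken as inhibition. Vehicle and background controls were included.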

Data set [4] relates to P. falciparum infected red blood cells. The data set is described as follows: Parasite growth assay. The format is cell-based, Plasmodium falciparum. The settings on record: 10 μM test concentration. An outline of the steps:
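Asexual erythrocytic-stage P. falciparum in infected RBCs was incubated with test compound at 10 µM in hypoxanthine-free medium, then 3H-hypoxanthine was added. 3H incorporation was measured after 48 h; reduced incorporation was scored as inhibition. Each plate held vehicle and uninfected-RBC background controls (DMSO ≤1%).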

For data set [5], the target named is T1, purified recombinant PfM18AAP (Plasmodium falciparum, UniProt Q8I2J3).
T1 sequence (Q8I2J3 1-570): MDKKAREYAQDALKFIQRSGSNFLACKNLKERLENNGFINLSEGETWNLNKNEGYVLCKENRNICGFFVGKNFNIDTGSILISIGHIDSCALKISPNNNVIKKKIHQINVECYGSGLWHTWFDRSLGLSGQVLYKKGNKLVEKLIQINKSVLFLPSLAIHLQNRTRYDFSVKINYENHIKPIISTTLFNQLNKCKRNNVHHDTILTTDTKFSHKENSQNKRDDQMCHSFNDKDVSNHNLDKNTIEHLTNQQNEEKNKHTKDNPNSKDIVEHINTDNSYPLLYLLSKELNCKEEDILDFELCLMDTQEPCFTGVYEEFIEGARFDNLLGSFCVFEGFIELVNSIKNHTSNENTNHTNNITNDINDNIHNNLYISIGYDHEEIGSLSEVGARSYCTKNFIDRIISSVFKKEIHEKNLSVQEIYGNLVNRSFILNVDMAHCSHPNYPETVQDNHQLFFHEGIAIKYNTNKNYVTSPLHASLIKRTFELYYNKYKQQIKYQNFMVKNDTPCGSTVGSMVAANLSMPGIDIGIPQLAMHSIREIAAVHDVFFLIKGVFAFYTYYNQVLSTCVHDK
The data set is described as follows: Ki determination and mode of inhibition. Type of data set: biochemical. The settings on record: for mode of inhibition of PfM18AAP: comparison of fits, Lineweaver-Burk plots.

For data set [6] the following is noted: previous primary screens at SRIMSC; ref PubChem AIDs 1859, 1931, 651959; cited from earlier work.
The subject of data set [7] is mammalian cytotoxicity. The settings on record: previous primary screens, where tested; ref PubChem AIDs 1486, 1825; cited from earlier work.
Data set [8] has as its system bacterial viability. The settings on record: previous primary screens, where tested; ref PubChem AIDs 449731, 651606; cited from earlier work.
Data set [9] deals with serotonin receptor. The settings on record: previous primary screens; ref PubChem AIDs 612 and 504916; cited from earlier work.

Like-named read-outs stand apart in the source and are kept apart here. Some results are limits rather than exact numbers.

As to `[Cl-].[Cl-].[Co+2]` [cobalt], the “effect of metal ion on PfM18AAP activity” value in [1] is “enhanced”.
As to `[Cl-].[Cl-].[Zn+2]` [Zn(II), ZnCl2, reference compound], the “concentration at which PfM18AAP is inhibited” value in data set [1] is > 1 mM.
As for `CN1CCc2cccc3c2[C@@H]1Cc1ccc(O)c(O)c1-3.Cl.O` [CID 6852389, (S)-(+)-Apomorphine hydrochloride hydrate], the IC50 in data set [2] (read-out: IC50 in CTSL1 titration experiments, 10 point titration, triplicate) is > 59600 nM. In addition, the “efficacy in P. falciparum lysate assay” value in [3] is on record as 84%. For the same compound, the “inhibition in 3H hypoxanthine incorporation assay” value in data set [4] was 87%. In addition, the “mode of inhibition of PfM18AAP” value in data set [5] is “non-competitive”. In data set [5] (read-out: Ki (non-linear regression), powder samples, substrate Glu-NHMec), the Ki was found to be 3390 ± 360 nM. In data set [6], the “activity in similarly formatted enzymatic inhibition assays” value was “devoid of activity”. For the same compound, the “activity in mammalian cytotoxicity screens” value in [7] is “inactive”. The “activity in bacterial viability screens” value in data set [8] is “inactive”. In addition, the “activity in cell-based screens at SRIMSC (serotonin receptor screens)” value in data set [9] was “inactive in all cell-based screens tested at the SRIMSC, except for two serotonin receptor screens”.
Consider `Oc1ccc(CCNc2c3ccccc3nc3ccccc23)cc1O` [CID 23724194, 4-[2-(acridin-9-ylamino)ethyl]benzene-1,2-diol], for which the IC50 in data set [2] was > 59600 nM. Moreover, in data set [5], the Ki turned out to be 1350 ± 150 nM and the “mode of inhibition of PfM18AAP” value is “non-competitive”. Besides, the “activity in similarly formatted enzymatic inhibition assays” value in [6] is recorded as “devoid of activity”. In [7], the “activity in mammalian cytotoxicity screens” value was “inactive”. For the same compound, the “activity in bacterial viability screens” value in data set [8] is “inactive”. For the same compound, the “activity in cell-based screens at SRIMSC (serotonin receptor screens)” value in [9] was “inactive in all cell-based screens tested at the SRIMSC, except for two serotonin receptor screens”.
For `[Mn+2]` [manganese], the “effect of metal ion on PfM18AAP activity” value in data set [1] is given as “enhanced”.
On to `C[C@H](NC(=O)[C@H](Cc1ccccc1)NC(=O)OCc1ccccc1)C(=O)C=[N+]=[N-]` [Z-Phe-Ala diazomethylketone, Z-Phe-Ala-diazomethylketone, reference compound], for which the IC50 in data set [2] (read-out: IC50 of positive control in CTSL1 HTS assay, average, N=22 plates) amounted to 15.4 nM.

As usually defined, the Ki is the equilibrium dissociation constant of an inhibitor or competing ligand from its target.
